Experimental data reported in ChEMBL document CHEMBL1141396, “Synthesis and mixed lineage kinase activity of pyrrolocarbazole and isoindolone analogs of (+)K-252a” (J Med Chem, 2007).
Values belong to the compound of their own block, whether it stands above or below them. Activity calls are given as the source filed them. The calls are words filed in the database; no cut-off is given here.

What was measured:
[1] = biological target: T1, Mitogen-activated protein kinase kinase kinase 9 (Homo sapiens, UniProt P80192); assay: Inhibition of GST-MLK1 expressed in baculovirus
[2] = biological target: Mitogen-activated protein kinase kinase kinase 11 (Homo sapiens, UniProt Q16584); assay: Inhibition of GST-MLK3 expressed in baculovirus
[3] = biological target: T2, Choline O-acetyltransferase (Rattus norvegicus) (UniProt P32738); assay: Enhancement of choline acetyltransferase activity in embryonic rat spinal cord at 300 nM
T2 sequence (whole entry): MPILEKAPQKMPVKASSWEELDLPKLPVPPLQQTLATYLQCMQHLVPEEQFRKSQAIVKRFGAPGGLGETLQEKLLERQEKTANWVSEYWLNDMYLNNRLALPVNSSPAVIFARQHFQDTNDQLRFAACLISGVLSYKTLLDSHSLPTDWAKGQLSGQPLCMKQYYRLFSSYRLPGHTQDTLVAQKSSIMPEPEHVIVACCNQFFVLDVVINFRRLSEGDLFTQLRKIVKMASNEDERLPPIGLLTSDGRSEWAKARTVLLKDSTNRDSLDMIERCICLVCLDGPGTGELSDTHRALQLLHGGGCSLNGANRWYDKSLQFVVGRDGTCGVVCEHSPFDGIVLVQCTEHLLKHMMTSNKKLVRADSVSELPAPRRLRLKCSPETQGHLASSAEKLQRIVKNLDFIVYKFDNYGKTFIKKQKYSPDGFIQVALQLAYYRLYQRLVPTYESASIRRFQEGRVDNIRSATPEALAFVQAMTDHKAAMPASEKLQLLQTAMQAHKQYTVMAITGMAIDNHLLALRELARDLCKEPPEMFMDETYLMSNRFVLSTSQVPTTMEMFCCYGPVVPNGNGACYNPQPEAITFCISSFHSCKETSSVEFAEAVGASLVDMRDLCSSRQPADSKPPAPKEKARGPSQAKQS
In short: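 Embryonic rat spinal cord cultures; compounds at 300 nM, ChAT activity measured after 2 days in culture, expressed as percent of basal (100%). K-252a run as internal control. Mean ± standard deviation of three independent experiments.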

[4] = biological target: Mitogen-activated protein kinase 14 (Homo sapiens) (UniProt Q16539); assay: Inhibition of p38-alpha at 1 uM
Mitogen-activated protein kinase 14 (Homo sapiens), sequence (Q16539 whole entry): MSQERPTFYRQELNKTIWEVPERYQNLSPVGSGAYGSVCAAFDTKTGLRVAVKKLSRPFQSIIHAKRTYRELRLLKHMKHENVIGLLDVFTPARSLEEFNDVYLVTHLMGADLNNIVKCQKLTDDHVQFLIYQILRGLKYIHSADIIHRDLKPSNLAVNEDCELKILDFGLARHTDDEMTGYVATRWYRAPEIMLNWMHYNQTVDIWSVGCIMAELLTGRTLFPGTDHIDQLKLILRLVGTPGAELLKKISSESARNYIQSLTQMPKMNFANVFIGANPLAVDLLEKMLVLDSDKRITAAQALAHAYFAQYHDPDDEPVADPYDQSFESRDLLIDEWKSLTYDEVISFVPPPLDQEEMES

[5] = biological target: T1, Mitogen-activated protein kinase kinase kinase 9; assay: Inhibition of MKK4 phosphorylation in MLK1 transfected CHO cells at 1 uM after 1 hr; assay type: functional, cell-based
In short: (§1)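 CHO cells transfected with MLK1 plus dominant-negative MKK4 cDNA. Compound exposure 1 h, tested up to 1 µM. Phospho-MKK4 read by ELISA.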
Target sequence in this assay (P80192 whole entry): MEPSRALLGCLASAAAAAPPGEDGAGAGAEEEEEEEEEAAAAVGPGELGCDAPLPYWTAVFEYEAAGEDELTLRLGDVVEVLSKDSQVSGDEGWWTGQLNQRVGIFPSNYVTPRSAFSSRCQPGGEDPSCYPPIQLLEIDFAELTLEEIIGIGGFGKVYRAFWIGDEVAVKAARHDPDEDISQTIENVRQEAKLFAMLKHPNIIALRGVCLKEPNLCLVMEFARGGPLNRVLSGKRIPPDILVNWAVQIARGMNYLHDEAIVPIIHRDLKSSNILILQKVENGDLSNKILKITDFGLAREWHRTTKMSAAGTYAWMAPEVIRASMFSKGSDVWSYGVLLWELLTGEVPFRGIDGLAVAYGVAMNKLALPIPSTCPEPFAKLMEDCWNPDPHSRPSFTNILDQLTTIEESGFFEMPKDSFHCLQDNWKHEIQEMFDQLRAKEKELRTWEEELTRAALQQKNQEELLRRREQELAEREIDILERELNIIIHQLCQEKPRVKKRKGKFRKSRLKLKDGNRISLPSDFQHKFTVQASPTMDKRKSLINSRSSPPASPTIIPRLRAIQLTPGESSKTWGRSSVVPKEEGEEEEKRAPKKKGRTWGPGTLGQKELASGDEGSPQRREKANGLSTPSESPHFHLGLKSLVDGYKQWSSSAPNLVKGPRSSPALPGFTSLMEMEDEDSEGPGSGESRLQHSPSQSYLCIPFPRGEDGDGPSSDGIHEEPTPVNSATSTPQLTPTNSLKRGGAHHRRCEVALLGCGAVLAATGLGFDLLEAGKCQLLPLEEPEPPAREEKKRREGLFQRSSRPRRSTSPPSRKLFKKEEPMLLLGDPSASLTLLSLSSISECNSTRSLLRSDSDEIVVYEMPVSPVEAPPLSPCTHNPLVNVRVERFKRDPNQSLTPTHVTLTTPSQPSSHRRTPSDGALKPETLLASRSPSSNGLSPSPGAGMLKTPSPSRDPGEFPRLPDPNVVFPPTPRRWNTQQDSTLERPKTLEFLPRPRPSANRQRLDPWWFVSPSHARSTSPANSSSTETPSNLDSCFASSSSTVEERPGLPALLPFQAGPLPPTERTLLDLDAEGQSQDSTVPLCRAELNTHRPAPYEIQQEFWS

[6] = biological target: Angiopoietin-1 receptor (Homo sapiens) (UniProt Q02763); assay: Inhibition of TIE2 at 1 uM
[7] = biological target: Cyclin-dependent kinase 2 (Homo sapiens) (UniProt P24941); assay: Inhibition of CDK2 at 1 uM
Protein kinase C (PKC) = assay: Inhibition of PKC; assay type: protein assay, Homo sapiens
[8] = biological target: Cyclin-dependent kinase 1 (Homo sapiens) (UniProt P06493); assay: Inhibition of CDK1 at 1 uM
Cyclin-dependent kinase 1 (Homo sapiens), sequence (P06493 whole entry, looked up): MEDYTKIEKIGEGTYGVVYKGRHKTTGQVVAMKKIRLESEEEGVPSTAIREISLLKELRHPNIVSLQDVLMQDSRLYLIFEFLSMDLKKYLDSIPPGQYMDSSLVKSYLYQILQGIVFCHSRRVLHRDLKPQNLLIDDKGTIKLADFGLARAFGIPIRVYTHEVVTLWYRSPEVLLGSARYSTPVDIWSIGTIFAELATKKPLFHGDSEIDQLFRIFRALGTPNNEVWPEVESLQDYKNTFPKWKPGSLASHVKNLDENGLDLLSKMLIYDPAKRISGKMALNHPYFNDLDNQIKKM

[9] = biological target: Platelet-derived growth factor receptor beta (Homo sapiens) (UniProt P09619); assay: Inhibition of PDGFRbeta at 1 uM
[10] = biological target: Mitogen-activated protein kinase kinase kinase 10 (Homo sapiens, UniProt Q02779); assay: Inhibition of GST-MLK2
[11] = biological target: Mitogen-activated protein kinase 8 (Homo sapiens) (UniProt P45983); assay: Inhibition of JNK1 at 1 uM
[12] = biological target: Fibroblast growth factor receptor 1 (Homo sapiens) (UniProt P11362); assay: Inhibition of FGFR1 at 1 uM
Fibroblast growth factor receptor 1 (Homo sapiens), sequence (P11362 22-822 limits assumed): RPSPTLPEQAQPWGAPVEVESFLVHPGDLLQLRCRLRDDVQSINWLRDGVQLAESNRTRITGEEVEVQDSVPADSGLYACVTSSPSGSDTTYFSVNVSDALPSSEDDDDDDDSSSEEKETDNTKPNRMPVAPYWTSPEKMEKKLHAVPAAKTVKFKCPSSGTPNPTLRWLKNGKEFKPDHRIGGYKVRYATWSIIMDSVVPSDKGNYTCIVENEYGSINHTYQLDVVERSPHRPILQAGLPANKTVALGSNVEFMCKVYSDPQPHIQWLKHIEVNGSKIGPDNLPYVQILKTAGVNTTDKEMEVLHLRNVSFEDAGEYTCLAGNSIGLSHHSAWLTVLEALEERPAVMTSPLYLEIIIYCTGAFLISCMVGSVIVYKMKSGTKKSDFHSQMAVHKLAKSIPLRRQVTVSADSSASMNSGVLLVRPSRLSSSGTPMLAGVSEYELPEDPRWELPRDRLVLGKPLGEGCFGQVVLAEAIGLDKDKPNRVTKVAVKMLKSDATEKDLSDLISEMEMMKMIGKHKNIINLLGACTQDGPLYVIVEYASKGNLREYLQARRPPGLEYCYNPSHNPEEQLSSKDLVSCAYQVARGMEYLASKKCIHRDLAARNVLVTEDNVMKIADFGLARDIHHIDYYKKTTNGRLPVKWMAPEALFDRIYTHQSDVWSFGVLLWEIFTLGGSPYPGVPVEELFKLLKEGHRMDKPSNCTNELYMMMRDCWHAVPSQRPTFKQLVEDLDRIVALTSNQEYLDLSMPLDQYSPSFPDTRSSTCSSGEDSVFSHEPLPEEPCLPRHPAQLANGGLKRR

[13] = biological target: Insulin receptor (Homo sapiens) (UniProt P06213); assay: Inhibition of IRKbeta at 1 uM
Insulin receptor (Homo sapiens), sequence (P06213 28-758 limits assumed): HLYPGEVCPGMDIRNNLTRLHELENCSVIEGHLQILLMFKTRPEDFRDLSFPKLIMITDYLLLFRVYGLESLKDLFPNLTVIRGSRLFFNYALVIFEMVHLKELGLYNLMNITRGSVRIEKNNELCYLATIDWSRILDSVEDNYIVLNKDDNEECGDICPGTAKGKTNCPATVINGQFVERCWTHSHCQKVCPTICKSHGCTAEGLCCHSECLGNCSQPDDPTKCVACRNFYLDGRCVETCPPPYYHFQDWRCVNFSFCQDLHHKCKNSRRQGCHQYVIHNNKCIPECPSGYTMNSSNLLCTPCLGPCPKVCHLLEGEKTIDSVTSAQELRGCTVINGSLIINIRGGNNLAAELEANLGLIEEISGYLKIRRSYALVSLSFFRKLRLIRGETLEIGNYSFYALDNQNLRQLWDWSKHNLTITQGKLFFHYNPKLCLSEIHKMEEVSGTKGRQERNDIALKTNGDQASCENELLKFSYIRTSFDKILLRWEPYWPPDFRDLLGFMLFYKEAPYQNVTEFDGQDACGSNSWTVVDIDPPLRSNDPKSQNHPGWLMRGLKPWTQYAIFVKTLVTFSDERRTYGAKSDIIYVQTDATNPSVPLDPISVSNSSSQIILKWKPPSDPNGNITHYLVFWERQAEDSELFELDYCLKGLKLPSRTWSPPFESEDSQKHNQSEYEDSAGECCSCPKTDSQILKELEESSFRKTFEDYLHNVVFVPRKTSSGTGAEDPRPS
Insulin receptor (Homo sapiens), sequence (P06213 763-1382 limits assumed): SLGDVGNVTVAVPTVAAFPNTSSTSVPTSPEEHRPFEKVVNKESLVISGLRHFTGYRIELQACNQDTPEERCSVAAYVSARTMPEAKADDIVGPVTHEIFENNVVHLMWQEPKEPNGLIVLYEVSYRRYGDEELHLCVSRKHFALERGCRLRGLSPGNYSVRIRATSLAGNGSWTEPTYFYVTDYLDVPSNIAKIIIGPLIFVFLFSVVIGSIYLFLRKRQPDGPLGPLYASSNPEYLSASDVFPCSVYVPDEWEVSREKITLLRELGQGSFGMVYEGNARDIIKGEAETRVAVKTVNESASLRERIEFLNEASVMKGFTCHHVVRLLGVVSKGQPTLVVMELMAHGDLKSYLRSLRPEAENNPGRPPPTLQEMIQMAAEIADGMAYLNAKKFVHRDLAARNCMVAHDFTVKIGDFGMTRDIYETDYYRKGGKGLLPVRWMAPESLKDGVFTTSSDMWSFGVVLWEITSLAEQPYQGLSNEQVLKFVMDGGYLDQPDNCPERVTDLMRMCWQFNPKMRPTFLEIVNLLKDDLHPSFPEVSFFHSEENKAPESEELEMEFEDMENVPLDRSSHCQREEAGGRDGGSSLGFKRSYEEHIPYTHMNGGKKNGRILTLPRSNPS

[14] = biological target: Epidermal growth factor receptor (Homo sapiens) (UniProt P00533); assay: Inhibition of EGFR at 1 uM
[15] = biological target: Vascular endothelial growth factor receptor 2 (Homo sapiens, UniProt P35968); assay: Inhibition of VEGFR2
[16] = biological target: T1, Mitogen-activated protein kinase kinase kinase 9; assay: Inhibition of MKK4 phosphorylation in MLK1 transfected CHO cells after 1 hr; assay type: functional, cell-based; in short: as §1
Target sequence in this assay (P80192 whole entry): as the sequence (P80192 whole entry) above

[17] = biological target: High affinity nerve growth factor receptor (Homo sapiens, UniProt P04629); assay: Inhibition of TrkA
High affinity nerve growth factor receptor, sequence (P04629 whole entry): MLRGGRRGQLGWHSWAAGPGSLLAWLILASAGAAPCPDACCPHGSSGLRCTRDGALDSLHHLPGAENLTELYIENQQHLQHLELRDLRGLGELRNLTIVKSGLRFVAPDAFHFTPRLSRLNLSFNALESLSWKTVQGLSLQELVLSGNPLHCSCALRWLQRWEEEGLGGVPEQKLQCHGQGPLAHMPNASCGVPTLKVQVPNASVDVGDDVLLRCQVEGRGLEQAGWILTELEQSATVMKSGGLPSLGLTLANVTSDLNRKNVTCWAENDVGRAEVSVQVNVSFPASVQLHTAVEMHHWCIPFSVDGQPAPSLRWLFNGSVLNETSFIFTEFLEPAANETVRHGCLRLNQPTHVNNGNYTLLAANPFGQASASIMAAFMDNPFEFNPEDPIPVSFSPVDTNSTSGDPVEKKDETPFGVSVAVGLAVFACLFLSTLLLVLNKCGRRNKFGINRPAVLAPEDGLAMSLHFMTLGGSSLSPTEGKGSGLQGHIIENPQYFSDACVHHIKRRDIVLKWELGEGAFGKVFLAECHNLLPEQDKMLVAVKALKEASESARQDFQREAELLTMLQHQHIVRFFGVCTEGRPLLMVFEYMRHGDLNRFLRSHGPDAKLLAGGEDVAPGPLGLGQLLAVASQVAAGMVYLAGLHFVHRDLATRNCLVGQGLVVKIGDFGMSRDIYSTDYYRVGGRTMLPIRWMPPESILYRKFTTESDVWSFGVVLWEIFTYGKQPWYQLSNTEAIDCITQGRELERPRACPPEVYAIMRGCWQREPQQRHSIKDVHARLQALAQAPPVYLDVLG

- IC50 [1]: 308 nM
- IC50 [2]: 270 nM
- Activity [3]: inactive
Structure (SMILES): O=C1NCc2c1c1c3ccccc3[nH]c1c1oc3ccccc3c21

- IC50 [1]: > 300 nM
- IC50 [2]: > 300 nM
- Activity [3]: inactive
Structure (SMILES): O=C1NC(=O)c2c1c1c3ccccc3[nH]c1c1oc3ccccc3c21

- IC50 [1]: > 300 nM
- IC50 [2]: > 300 nM
Structure (SMILES): O=C1NC(=O)c2c1c1c3ccccc3sc1c1sc3ccccc3c21

- IC50 [1]: > 300 nM
- IC50 [2]: > 300 nM
- Activity [3]: inactive
Structure (SMILES): O=C1NC(=O)c2c1c1c(c3c2-c2ccccc2C3)Cc2ccccc2-1

Structure (SMILES): O=C1NC(=O)c2c1c1c3ccccc3ccc1c1[nH]c3ccccc3c21
- IC50 [1]: 300 nM
- IC50 [2]: 300 nM

- inhibition [4]: < 30%
- Inhibition [5]: 22%
- inhibition [6]: < 30%
- inhibition [7]: < 30%
- IC50 (Protein kinase C (PKC)): > 1000 nM
- IC50 [1]: 167 nM
- inhibition [8]: < 30%
- inhibition [9]: < 30%
- IC50 [2]: 87 nM
- IC50 [10]: 2660 nM
- inhibition [11]: < 30%
- Activity [3]: 155%
- inhibition [12]: < 30%
- inhibition [13]: < 30%
- inhibition [14]: < 30%
Structure (SMILES): O=C1NCc2c3c(c4[nH]c5ccccc5c4c21)Cc1ccccc1-3

- IC50 [1]: 615 nM
- IC50 [2]: 110 nM
Structure (SMILES): O=C1NCc2c3c(c4sc5ccccc5c4c21)Cc1ccccc1-3

- IC50 [15]: > 300 nM
- inhibition [4]: < 30%
- inhibition [6]: < 30%
- inhibition [7]: < 30%
- IC50 (Protein kinase C (PKC)): 205 nM
- IC50 [1]: 46 nM
- inhibition [8]: < 30%
- inhibition [9]: < 30%
- IC50 [2]: 22 nM
- IC50 [10]: 3450 nM
- inhibition [11]: < 30%
- Activity [3]: 171%
- IC50 [16]: 274 nM
- inhibition [12]: < 30%
- IC50 [17]: > 1000 nM
- inhibition [13]: < 30%
- inhibition [14]: < 30%
Structure (SMILES): O=C1NCc2c3c(c4[nH]c5ccccc5c4c21)CCc1ccccc1-3

- Activity [1]: inactive
- Activity [2]: inactive
Structure (SMILES): O=C1NCc2c3c(c4[nH]c5ccccc5c4c21)-c1ccccc1C3

- IC50 [1]: 1410 nM
- IC50 [2]: 277 nM
Structure (SMILES): O=C1NCc2c1c1c(c3c2-c2ccccc2C3)Cc2ccccc2-1

- IC50 [1]: 68 nM
- IC50 [2]: 58 nM
Structure (SMILES): O=C1NC(=O)c2c1c1c3ccccc3[nH]c1c1sc3ccccc3c21

- inhibition [4]: < 30%
- Inhibition [5]: 19%
- inhibition [6]: < 30%
- inhibition [7]: < 30%
- IC50 (Protein kinase C (PKC)): 1196 nM
- IC50 [1]: 69 nM
- inhibition [8]: < 30%
- inhibition [9]: < 30%
- IC50 [2]: 40 nM
- IC50 [10]: 364 nM
- inhibition [11]: < 30%
- Activity [3]: 152%
- inhibition [12]: < 30%
- inhibition [13]: < 30%
- inhibition [14]: < 30%
Structure (SMILES): O=C1NCc2c1c1c(c3[nH]c4ccccc4c23)Cc2ccccc2-1

- IC50 [1]: > 10000 nM
- IC50 [2]: 1110 nM
- Activity [3]: inactive
Structure (SMILES): O=C1NCc2c1c1c3ccccc3oc1c1[nH]c3ccccc3c21

- Activity [1]: inactive
- Activity [2]: inactive
Structure (SMILES): O=C1NCc2c1c1c(c3[nH]c4ccccc4c23)-c2ccccc2C1

- IC50 [1]: > 300 nM
- IC50 [2]: > 300 nM
Structure (SMILES): O=C1NC(=O)c2c1c1c(c3[nH]c4ccccc4c23)Cc2ccccc2-1

- IC50 [1]: 482 nM
- IC50 [2]: 157 nM
Structure (SMILES): O=C1NCc2c1c1c(c3sc4ccccc4c23)Cc2ccccc2-1

Structure (SMILES): O=C1NCc2c1c1c3ccccc3sc1c1sc3ccccc3c21
- IC50 [1]: > 10000 nM
- IC50 [2]: > 10000 nM
- Activity [3]: inactive

- IC50 [1]: 1800 nM
- IC50 [2]: 171 nM
Structure (SMILES): O=C1NCc2c1c1c3ccccc3[nH]c1c1sc3ccccc3c21

- IC50 [1]: > 300 nM
- IC50 [2]: > 300 nM
Structure (SMILES): O=C1NC(=O)c2c1c1c(c3sc4ccccc4c23)Cc2ccccc2-1

Structure (SMILES): COC(=O)[C@]1(O)C[C@@H]2O[C@@]1(C)n1c3ccccc3c3c4c(c5c6ccccc6n2c5c31)C(=O)NC4
- IC50 [10]: 45 nM

- IC50 [15]: > 300 nM
- inhibition [4]: < 30%
- inhibition [6]: < 30%
- inhibition [7]: < 30%
- IC50 (Protein kinase C (PKC)): 83 nM
- IC50 [1]: 22 nM
- inhibition [8]: < 30%
- inhibition [9]: < 30%
- IC50 [2]: 12 nM
- IC50 [10]: 339 nM
- inhibition [11]: < 30%
- Activity [3]: 178%
- IC50 [16]: 90 nM
- inhibition [12]: < 30%
- IC50 [17]: > 1000 nM
- inhibition [13]: < 30%
- inhibition [14]: < 30%
Structure (SMILES): O=C1NC(=O)c2c1c1c(c3[nH]c4ccccc4c23)CCc2ccccc2-1

Structure (SMILES): O=C1NCc2c1c1c3ccccc3[nH]c1c1[nH]c3ccccc3c21 [STAUROSPORINONE]
- IC50 [1]: 138 nM
- IC50 [2]: 49 nM

- IC50 [15]: > 300 nM
- inhibition [4]: < 30%
- Inhibition [5]: 3%
- inhibition [6]: < 30%
- inhibition [7]: < 30%
- IC50 (Protein kinase C (PKC)): > 1000 nM
- IC50 [1]: 111 nM
- inhibition [8]: < 30%
- inhibition [9]: < 30%
- IC50 [2]: 26 nM
- IC50 [10]: 2090 nM
- inhibition [11]: < 30%
- Activity [3]: 138%
- inhibition [12]: < 30%
- IC50 [17]: 88 nM
- inhibition [13]: < 30%
- inhibition [14]: < 30%
Structure (SMILES): O=C1NCc2c1c1c3ccccc3sc1c1[nH]c3ccccc3c21
